The full list was thinned out, with hits kept by preference.
ALR H2O2 inh: blocks human ALR sulfhydryl oxidase activity | 290,000 compounds, 3.8% hits | inhibition, % (no concentration beside the values) | P55789 | purified ALR, DTT oxidation, H2O2 HRP-luminol luminescence | AID 485317;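 active = mean replicate inhibition above about 79%, with every replicate also reaching it, limit read from the data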
Target sequence (P55789 whole entry, looked up): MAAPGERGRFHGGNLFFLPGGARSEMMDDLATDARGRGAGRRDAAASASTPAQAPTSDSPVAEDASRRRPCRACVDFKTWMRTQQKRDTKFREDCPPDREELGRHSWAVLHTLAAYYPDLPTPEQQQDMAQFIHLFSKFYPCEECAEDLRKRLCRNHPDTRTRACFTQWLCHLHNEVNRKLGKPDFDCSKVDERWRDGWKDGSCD
Glyco luc inh: blocks N-linked glycosylation in D54 reporter cells; 360,000 compounds, 0.23% hits; reporter increase, % at 12.5 µM; D54 ERlucT glycosylation luciferase reporter, 24 h; percent of 100 nM tunicamycin response;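 active = mean luciferase reporter signal, scaled so untreated is 0 and the glycosylation-blocking control 100, at or above a set limit in every replicate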;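 note: luciferase carries N-glycosylation sites so blocking glycosylation raises the light; 0% = median of neutral control wells and 100% = median of 100 nM tunicamycin wells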
T cell modulator: modulates CD8 T cell binding to vesicles; response (vesicle binding), % at 7 µM; 330,000 compounds, 0.068% hits; 2C CD8+ T cell-vesicle binding, flow cytometry; active compounds read low; AID 2052;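 active = response, share of CD8 T cells binding vesicles, and their 90th percentile fluorescence all below set limits, cut at about 80% in these data, passing the limit was not always enough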;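 note: values below 100% mean blocked vesicle binding to the CD8+ T cells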
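Material: murine 2C transgenic CD8+ T lymphocytes / Also added: QL9-peptide-loaded Drosophila micro-vesicles bearing Ld, ICAM-1 and B7-1 / Schedule: binding step 1.5 h, 37 °C, antibody labelling 20 min, ice / Signal: flow cytometry, PE anti-B7-1 (FL2) versus Alexa647 anti-CD8 (FL8), PFA-fixed / Evaluation: percent CD8+ FL2 mean versus row control / Benchmarks: naked versus QL9-loaded vesicles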
Numbers without * were called inactive.

For O=C(CN1C(=O)c2ccccc2S1(=O)=O)Nc1ccccc1 the results were ALR H2O2 inh -16, Glyco luc inh -7 and T cell modulator 204.
For CC(C)=C1SC(N2CCN(c3ccc(C)cc3)CC2)=NC1=O the results were ALR H2O2 inh 94*, Glyco luc inh 3 and T cell modulator 232.
CC1Cc2nc(SCC(=O)Nc3ccc4c(c3)OCO4)n(Cc3ccccc3)c(=O)c2S1 (stereo not drawn) was read as ALR H2O2 inh -9, Glyco luc inh 0 and T cell modulator 368.
Screening Cc1csc(NC(=O)C2CCCCC2)n1 returned ALR H2O2 inh -5, Glyco luc inh 0 and T cell modulator 164.
Screening CCC(C)N(C(=O)COC(=O)CN=C1NS(=O)(=O)c2ccccc21)C1CCS(=O)(=O)C1 (stereo not drawn) returned ALR H2O2 inh -3, Glyco luc inh 2 and T cell modulator 408.
O=C(c1ccc(Cl)cc1)N1CCN(S(=O)(=O)/C=C/c2ccccc2)CC1 was read as ALR H2O2 inh -4, Glyco luc inh 0 and T cell modulator 139.
For COc1cccc(-c2csc(NC(=O)Oc3ccccc3)n2)c1 the results were ALR H2O2 inh 37, Glyco luc inh -1 and T cell modulator 338.
CCOc1cc(CNc2ccc3c(c2)CCC3)ccc1O was read as ALR H2O2 inh -11 and T cell modulator 485.
Screening Cc1ccc2nc(C(=O)N3CCCC(Nc4ccc(F)cc4)C3)cn2c1 (stereo not drawn) returned ALR H2O2 inh 30, Glyco luc inh 2 and T cell modulator 332.
`CN(C(=O)c1cccc(NC(=O)Cc2ccc(NC(=O)C3CCN(C(=O)C4CCCCC4)CC3)cc2)c1)C1CC1` gave Glyco luc inh 0.
O=C(Cc1ccc(Cl)cc1)OCC(=O)N1CCCCCC1 was read as ALR H2O2 inh 50, Glyco luc inh 0 and T cell modulator 61*.
COc1ccc(S(=O)(=O)N2CCOCC2)cc1NC(=O)c1cc2c(s1)CCCC2 was read as ALR H2O2 inh -3, Glyco luc inh -7 and T cell modulator 82.
`COc1ccc(NCc2nnc(SCc3ccc(Cl)cc3)n2-c2ccccc2)cc1` gave ALR H2O2 inh -4, Glyco luc inh -4 and T cell modulator 422.
Screening N#C/C(=N\Nc1c(Cl)cccc1Cl)C(=O)NN returned ALR H2O2 inh 98*, Glyco luc inh 3 and T cell modulator 226.
Cc1ccc(-n2ccnc2SCC(=O)O)cc1C was read as ALR H2O2 inh 2, Glyco luc inh 0 and T cell modulator 356.
For O=C(O)c1ccc(N(c2ccccc2)c2ccccc2)cc1 the results were ALR H2O2 inh 99*, Glyco luc inh 0 and T cell modulator 405.
For FC(F)(F)c1ccccc1Cc1c(-c2ccco2)nc2ccc(Br)cn12 the results were Glyco luc inh -2.
For CCOc1ccc(Nc2nc(N)c([N+](=O)[O-])c(NCc3ccccc3)n2)cc1 the results were ALR H2O2 inh 0, Glyco luc inh -3 and T cell modulator 286.
`Cc1cc(-c2n[nH]c(=S)n2/N=C/c2cccc([N+](=O)[O-])c2)n[nH]1` gave ALR H2O2 inh 97*, Glyco luc inh 3 and T cell modulator 307.
`COc1ccc(C2COC(=O)C2=N)c(NC(=O)c2ccc(Cl)cc2)c1` (stereo not drawn) gave ALR H2O2 inh 16, Glyco luc inh 4 and T cell modulator 0.0*.
COc1cc(COc2ccc(S(=O)(=O)N3CCOCC3)cc2[N+](=O)[O-])ccc1OC(F)F was read as Glyco luc inh -3.
Cc1cc(C)c2c(N)c(C(=O)c3ccc(Br)cc3)oc2n1 was read as ALR H2O2 inh 2, Glyco luc inh 9 and T cell modulator inactive.
Screening Cc1ccc2c(c1)c1c(n2CC(O)Cn2nc(C)c(Br)c2C)C(=O)CCC1 (stereo not drawn) returned ALR H2O2 inh -8, Glyco luc inh -2 and T cell modulator 375.
`Cc1cc2c(ncn2Cc2ccccc2)c(N)c1C` gave ALR H2O2 inh 93*, Glyco luc inh 1 and T cell modulator 196.
CC(Sc1nnc(C2CC2)n1C1CC1)C(=O)Nc1cccc(S(=O)(=O)N2CCOCC2)c1 (stereo not drawn) was read as ALR H2O2 inh -11, Glyco luc inh -1 and T cell modulator 553.
`O=C(O)c1cccc(N/N=C(\N=Nc2ccccc2)c2ccccc2)c1` gave ALR H2O2 inh 98*, Glyco luc inh 1 and T cell modulator inactive.
For O=C(N/N=C/c1ccc(O)cc1)/C(=C/c1ccccc1)CCO the results were ALR H2O2 inh 100*, Glyco luc inh -1 and T cell modulator 823.
`Cc1cc(C)nc(Nc2n[nH]c(-c3ccccc3Br)n2)n1` gave ALR H2O2 inh 0, Glyco luc inh 4 and T cell modulator 252.
`CCc1nc(SCC(=O)Nc2ccc([N+](=O)[O-])cc2)n[nH]1` gave ALR H2O2 inh -2, Glyco luc inh 0 and T cell modulator 216.
`CC(C(=O)NCC(=O)Nc1ccc(F)c(F)c1F)N1CCN(c2ccc(O)cc2)CC1` (stereo not drawn) gave ALR H2O2 inh 99*, Glyco luc inh -2 and T cell modulator 287.
CCNS(=O)(=O)c1ccc(C(=O)OCC(=O)N2CCCc3ccccc32)cc1 was read as ALR H2O2 inh -8, Glyco luc inh 0 and T cell modulator 112.
For Cc1c(O)c(CN2CCCC2)cc2c3c(c(=O)oc12)CCC3 the results were Glyco luc inh 0 and T cell modulator 443.
Nc1ccccc1OCCOCCOc1ccccc1N was read as ALR H2O2 inh 98*, Glyco luc inh 0 and T cell modulator 614.
Screening O=C(Nc1cccc(C(F)(F)F)c1)c1ccc2sc([C@H]3C[C@H](O)[C@@H](CO)O3)nc2c1 returned Glyco luc inh -1.
For Cc1ccc(-c2csc(N=C(N)N)n2)cc1 the results were ALR H2O2 inh 99*, Glyco luc inh 1 and T cell modulator 910.
For CC1CN(C(=O)N2c3ccccc3Sc3ccccc32)CC(C)O1 (stereo not drawn) the results were ALR H2O2 inh 99*, Glyco luc inh 0 and T cell modulator 200.
Screening O=c1[nH]ncc(N/N=C\c2ccc(O)cc2O)c1Cl returned ALR H2O2 inh 96*, Glyco luc inh 4 and T cell modulator 315.
For CC1=CC(C#N)(C#N)C(C#N)(C#N)C(c2ccccc2)N1 (stereo not drawn) the results were ALR H2O2 inh -33 and T cell modulator 207.
`COC(=O)Cn1c(=NC(=O)c2ccc([N+](=O)[O-])s2)sc2cc(Br)ccc21` gave ALR H2O2 inh 98* and T cell modulator 920.
Screening Cc1cc(C(=O)NNc2c(Cl)cccc2Cl)no1 returned ALR H2O2 inh 16, Glyco luc inh 0 and T cell modulator 310.
O=C(c1cc(F)c(F)c(F)c1F)N1CCN(Cc2ccc3c(c2)OCO3)CC1 was read as ALR H2O2 inh -15, Glyco luc inh -2 and T cell modulator 262.
Screening CN1c2ccccc2C(O)=C(C(=S)Nc2ccccc2)S1(=O)=O returned ALR H2O2 inh 48, Glyco luc inh 1 and T cell modulator 275.
For CC(=O)Nc1ccc(-c2ccnc3c2CC(C(=O)NCc2ccccc2)O3)cc1 (stereo not drawn) the results were Glyco luc inh 16.
CCOC(=O)c1cc(OCC)c2c(ccc3cc(OC)ccc32)n1 was read as Glyco luc inh -2.
`CN(Cc1ccccc1)C1CCCN(C(=O)c2ccc(Cl)s2)C1` (stereo not drawn) gave ALR H2O2 inh -12, Glyco luc inh -1 and T cell modulator 207.

Assay outcomes: PubChem BioAssay, several laboratories
